This assay deals with metallo-beta-lactamase IMP-1 (Pseudomonas aeruginosa). The experiment in a line: inhibition constants against purified IMP-1 – biochemical, absorbance, Ki and Km, nonselective VIM-2 MBL inhibitor project, late-stage follow-up (AID 624084). The conditions noted are these: recombinant IMP-1, nitrocefin hydrolysis absorbance 495 nm, kinetic. The method, boiled down: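 System: IMP-1 enzyme; Medium: HEPES buffer pH 7.1 with ZnSO4 and Brij 35; Also added: nitrocefin substrate across a range of concentrations; Dosing: varied inhibitor concentrations; Timing: 6 min continuous absorbance reading at room temperature; Measured by: continuous absorbance at 495 nm from nitrocefin cleavage; Read-out basis: Ki from mixed-inhibition model fit.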

Each structure is given as a SMILES string.

As usually defined, the Ki is a measure of affinity in units of concentration, obtained from inhibition or displacement.

On to `CN1CCN(NC(=O)CN2C(=O)/C(=C/c3c(Cl)ccc(Cl)c3Cl)SC2=S)CC1`, for which the Ki was 930 nM.

(Values after PubChem BioAssay AID624084 (The Scripps Research Institute Molecular Screening Center, 2012).)
